≈ marks a conversion by molar mass, not a printed value.
What was measured:
[1] = test system: Streptococcus pneumoniae; experiment: Antibacterial activity against erm(B) and mef(E)-positive Streptococcus pneumoniae isolate Spain 6B by broth microdilution method; type: functional
Outline: (§1)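 MICs by broth microdilution following CLSI guidelines, incubated at 35°C in ambient air. S. pneumoniae ATCC 49619 served as reference strain in each run. CLSI breakpoints applied. Isolates typed for mef(A)/mef(E) by PCR and by MLST.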

[2] = test system: Streptococcus pneumoniae; experiment: Antibacterial activity against mef and erm(B) positive Streptococcus pneumoniae isolates by broth microdilution method; type: functional
Outline: (§2)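 Broth microdilution MICs per CLSI guidelines. Agents tested were penicillin G, cefotaxime, erythromycin, clindamycin, telithromycin, tetracycline and levofloxacin. Plates were incubated at 35°C in ambient air. S. pneumoniae ATCC 49619 served as the reference strain in each run.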

[3] = test system: Streptococcus pneumoniae; experiment: Antibacterial activity against mef-positive Streptococcus pneumoniae isolates by broth microdilution method; type: functional; outline: as §2
[4] = test system: Streptococcus pneumoniae; experiment: Antibacterial activity against erm(B) and mef(E)-positive Streptococcus pneumoniae isolate Sweden 15A-25 by broth microdilution method; type: functional; outline: as §1
[5] = test system: Streptococcus pneumoniae; experiment: Antibacterial activity against erm(B) and mef(E)-positive Streptococcus pneumoniae isolate CC-6B by broth microdilution method
[6] = test system: Streptococcus pneumoniae; experiment: Antibacterial activity against mef(E)-positive Streptococcus pneumoniae isolate Spain 9V-3 by broth microdilution method; type: functional; outline: as §2
[7] = test system: Streptococcus pneumoniae; experiment: Antibacterial activity against mef-positive Streptococcus pneumoniae isolates assessed as resistance incidence by broth microdilution method; type: functional
Outline: (§3)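 Clinical isolates were tested by CLSI broth microdilution against penicillin G, cefotaxime, erythromycin, clindamycin, telithromycin, tetracycline and levofloxacin, incubated at 35°C in ambient air, with ATCC 49619 as the control in each run. Isolates were classed as resistant using CLSI breakpoints.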

[8] = test system: Streptococcus pneumoniae; experiment: Antibacterial activity against mef and erm(B) positive Streptococcus pneumoniae isolates assessed as resistance incidence by broth microdilution method; type: functional; outline: as §3

Row | SMILES | MIC [1] [µg/mL] | MIC50 [2] [µg/mL] | MIC90 [2] [µg/mL] | MIC50 [3] [µg/mL] | MIC90 [3] [µg/mL] | MIC [4] [µg/mL] | MIC [5] [µg/mL] | MIC [6] [µg/mL] | Activity [7] [%] | Activity [8] [%]
1 | CO/N=C(\C(=O)N[C@@H]1C(=O)N2C(C(=O)O)=C(COC(C)=O)CS[C@H]12)c1csc(N)n1 [CEFOTAXIME] | 1 (≈ 2.2 µM) | 0.5 (≈ 1.1 µM) | 2 (≈ 4.39 µM) | 0.01 (≈ 0.022 µM) | 0.25 (≈ 0.549 µM) | 0.06 (≈ 0.132 µM) | 0.12 (≈ 0.263 µM) | 0.06 (≈ 0.132 µM) | 17.7 | 4.4
2 | CCC[C@@H]1C[C@@H](C(=O)N[C@@H]([C@H]2O[C@H](SC)[C@H](O)[C@@H](O)[C@H]2O)[C@H](C)Cl)N(C)C1 [CLINDAMYCIN] | ≥ 64 | 64 (≈ 151 µM) | > 64 | 0.03 (≈ 0.0706 µM) | 0.25 (≈ 0.588 µM) | ≥ 64 | 32 (≈ 75.3 µM) | 0.03 (≈ 0.0706 µM) | 0 | 62.2
3 | CC[C@H]1OC(=O)[C@H](C)[C@@H](O[C@H]2C[C@@](C)(OC)[C@@H](O)[C@H](C)O2)[C@H](C)[C@@H](O[C@@H]2O[C@H](C)C[C@H](N(C)C)[C@H]2O)[C@](C)(O)C[C@@H](C)C(=O)[C@H](C)[C@@H](O)[C@]1(C)O [ERYTHROMYCIN] | ≥ 64 | 64 (≈ 87.2 µM) | > 64 | 4 (≈ 5.45 µM) | 16 (≈ 21.8 µM) | ≥ 64 | 32 (≈ 43.6 µM) | 0.5 (≈ 0.681 µM) | – | –
4 | C[C@H]1COc2c(N3CCN(C)CC3)c(F)cc3c(=O)c(C(=O)O)cn1c23.C[C@H]1COc2c(N3CCN(C)CC3)c(F)cc3c(=O)c(C(=O)O)cn1c23.O [LEVOFLOXACIN] | – | 1 | 1 | 1 | 1 | – | – | – | – | –
5 | CC1(C)S[C@@H]2[C@H](NC(=O)Cc3ccccc3)C(=O)N2[C@H]1C(=O)O [PENICILLIN G] | 4 (≈ 12 µM) | 1 (≈ 2.99 µM) | 4 (≈ 12 µM) | 0.03 (≈ 0.0897 µM) | 1 (≈ 2.99 µM) | 0.12 (≈ 0.359 µM) | 0.12 (≈ 0.359 µM) | 0.12 (≈ 0.359 µM) | 35.5 | 46.7
6 | CC[C@H]1OC(=O)[C@H](C)C(=O)[C@H](C)[C@@H](O[C@@H]2O[C@H](C)C[C@H](N(C)C)[C@H]2O)[C@](C)(OC)C[C@@H](C)C(=O)[C@H](C)[C@H]2N(CCCCn3cnc(-c4cccnc4)c3)C(=O)O[C@]12C [TELITHROMYCIN] | 0.08 (≈ 0.0985 µM) | 0.06 (≈ 0.0739 µM) | 0.25 (≈ 0.308 µM) | 0.12 (≈ 0.148 µM) | 0.5 (≈ 0.616 µM) | 0.008 (≈ 0.00985 µM) | < 0.01 | 0.05 (≈ 0.0616 µM) | – | –
7 | CN(C)[C@@H]1C(O)=C(C(N)=O)C(=O)[C@@]2(O)C(O)=C3C(=O)c4c(O)cccc4[C@@](C)(O)[C@H]3C[C@@H]12 [TETRACYCLINE] | ≥ 64 | 16 (≈ 36 µM) | > 32 | 1 (≈ 2.25 µM) | 4 (≈ 9 µM) | ≥ 64 | 4 (≈ 9 µM) | 0.5 (≈ 1.13 µM) | 13.3 | 55.5
